H69AR growth 86K – blocks growth of human H69AR lung tumor cells; H69AR lung tumor viability, ATP luminescence, 72 h; stronger effect = lower value; viability, % at 10 µM; hit rate 6% among 85,000;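 active means viability at or below 40%; inactive means viability above 40%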;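 further: multidrug resistant small cell line overexpressing MRP-1 efflux transporter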
HUVEC inhibit – human endothelial cell proliferation inhibition. viability, % at 10 µM (by protocol). hit rate 1.1% among 86,000. HUVEC proliferation, CellTiter-Glo luminescence, 72 h; stronger effect = lower value. AID 648;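 active means viability at or below 30%; inactive means viability above 30%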
HCT116 bCat-KO – beta-catenin-lacking colon tumor cell growth suppression | HCT116 beta-catenin knockout viability, CellTiter-Glo, 60 h; stronger effect = lower value | viability, % at 10 µM | hit rate 1.5% among 140,000 | AID 818;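 active means viability at or under a set limit, the compound median less 4 SD, cut at about 6% in these data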
PTEN del growth – growth suppressors of cells with PTEN tumor suppressor deletion; HCT116 PTEN-null viability, CellTiter-Glo, 60 h; stronger effect = lower value; viability, % at 10 µM; hit rate 1.2% among 140,000; AID 827;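 active means viability at or below a set limit, 4 SD under the median of all tested compounds, cut at about 3.7% in these data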;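 further: PTEN knockout HCT116 line with beta catenin targeted HCT116 as companion control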
Fibroblast inh – blocks proliferation of human lung fibroblasts; AID 719; hit rate 1.1% among 85,000; LL 47 human lung fibroblast viability, ATP luminescence; stronger effect = lower value; viability, % at 10 µM;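 active means viability at or below 50% in the single dose screen; inactive means viability above 50%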;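 further: compound exposure lasted 72 h before the ATP readout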
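Assay system: human lung fibroblast line LL 47, low passage. Input: 1,150 fibroblasts seeded per well. Times: overnight cell rest, 72 h compound treatment at 37 °C. Evaluation: % viability of median cell-only signal. Technique: luminescent ATP detection, CellTiter-Glo. Control set: cell-only wells, no compound.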
A number is an active result; i = inactive; nt = not tested or not shown. Shown is part of a subset that was picked to be rich in hits.

SMILES | H69AR growth 86K | HUVEC inhibit | HCT116 bCat-KO | PTEN del growth | Fibroblast inh
Cc1ccc(N(CC(O)Cn2c3ccccc3c3ccccc32)S(C)(=O)=O)c(C)c1 (configuration not stated) | 17.3 | i | i | i | i
CC(=O)Nc1cccc(C(=O)/C=C/c2ccco2)c1 | nt | nt | i | i | nt
CCOc1ccc2c(c1)C(=NNC(=O)c1ccncc1)c1cc(OCC)ccc1-2 | nt | nt | 3.7 | 2.4 | nt
Cc1ccc(C[n+]2cccc(-c3ccccc3)c2)c(C)c1 | nt | nt | i | i | nt
Cc1cc(C(=O)OCC(=O)Nc2ccc(F)cc2)c(C)o1 | i | i | i | i | i
COc1ccc(-c2nnc(SCC(=O)c3[nH]c(C)c(C(C)=O)c3C)o2)cc1 | 5.3 | i | i | i | i
CCOC(=O)c1[nH]c2c(c1C)C(=O)CC(c1ccc(F)cc1)C2 (configuration not stated) | i | i | i | i | i
Cn1c(=O)c2c(-c3ccccc3)n(C3CCCCC3)cc2n(C)c1=O | 37 | i | i | i | i
O=C(O)c1ccc(NC(CSCc2ccccc2F)C(=O)O)c([N+](=O)[O-])c1 (configuration not stated) | nt | nt | i | i | nt
Cc1cc(Nc2ccc(Cl)cc2)nc(NCc2ccccc2)n1 | nt | nt | 1.1 | 1.4 | nt
Cc1nn(-c2ccccc2)c2[nH]c(=O)c(CNCc3ccc4c(c3)OCO4)cc12 | i | i | i | i | i
Cc1ccc(N(CC(O)CN2CCCC2)S(=O)(=O)c2ccc(C)cc2)cc1 (configuration not stated) | nt | nt | i | i | nt
CCOc1ccc(C2C=C(c3ccccc3)Nc3nnnn32)cc1 (configuration not stated) | 32.8 | i | i | i | i
O=c1cc(CN2CCN(c3ccccc3)CC2)c2cc(O)c(-c3ccccc3)cc2o1 | 5.0 | i | i | i | 48
CCCCC1NC(=S)N(C2CCCCC2)C1=O (configuration not stated) | nt | nt | i | i | nt
N=c1oc2ccccc2cc1-c1nc(-c2ccc(Cl)cc2)cs1 | nt | nt | i | i | nt
COc1ccc(Cl)cc1NC(=O)Nc1ccc(Br)cn1 | 37.7 | i | i | i | i
CC(NC(=O)COC(=O)/C=C/c1cccc(C(F)(F)F)c1)c1ccccc1 (configuration not stated) | nt | nt | i | i | nt
CCOC(=O)C1CCN(Cc2ccccc2C(F)(F)F)CC1 | i | i | i | i | i
COc1cccc(C(=O)CSc2nnc(-c3cc(OC)cc(OC)c3)o2)c1 | 8.7 | 24 | i | i | i
COc1ccccc1N1CCN(Cc2ccc(O)c3ncccc23)CC1 | nt | nt | 3.3 | 1.7 | nt
O=C(CC(Nc1ccc(F)cc1)c1ccccc1)c1ccccc1 (configuration not stated) | nt | nt | i | 3.4 | nt
CC1CCCc2sc3nc(N4CCN(CCO)CC4)n4ncnc4c3c21 (configuration not stated) | 15 | i | i | i | i
N#CCCn1c(SCC(=O)Nc2ccc(N3CCOCC3)cc2)nc2ccccc21 | nt | nt | i | i | nt
CCOC(=O)c1c(N2C(=O)Nc3cc(Cl)c(Cl)cc3N2O)sc2c1CCCCC2 | nt | nt | i | i | nt
SMILES | H69AR growth 86K | HUVEC inhibit | HCT116 bCat-KO | PTEN del growth | Fibroblast inh
CC(C)COc1cccc(C(=O)NC(=S)NCc2cccnc2)c1 | nt | nt | i | i | nt
O=C(CC1CCCC1)Nc1ccc2c(c1)CCC2 | i | i | i | i | i
COc1cccc(-c2nc(-c3ccccn3)no2)c1OC | i | i | i | i | i
CC(C)Oc1cccc(-c2cc(C(=O)N3CCN(S(C)(=O)=O)CC3)c3ccccc3n2)c1 | 24 | i | i | i | i
COc1ccc2c3c(cccc13)C(=O)N(O)C2=O | nt | nt | i | i | nt
Cc1ccc(O)c(C(=O)c2cnc3c(c2)CN(C)C(=O)N3)c1 | nt | nt | i | i | nt
CCOc1ccc(Nc2oc(-c3ccc(Cl)cc3)nc2C#N)cc1 | 32.5 | i | i | i | 42.3
C=CCc1ccccc1OCC(O)CN1CCN(CCN2C(=O)c3cccc4cccc(c34)C2=O)CC1 (configuration not stated) | nt | nt | 2.4 | 3.7 | nt
Cc1cccc(-c2c3c(=O)n(C)c(=O)n(C)c3cn2C(C)(C)C)c1 | i | i | i | i | i
NC(=O)C(c1ccc(Cl)cc1Cl)c1ncc(C(F)(F)F)cc1Cl (configuration not stated) | nt | nt | i | i | nt
O=C(ONc1ccc(N=NC(=O)c2ccccc2O)cc1)c1ccccc1 | 11.6 | i | i | i | i
Cc1ccc(-c2noc(CCC(=O)NC3CCCc4ccccc43)n2)cc1 (configuration not stated) | 20 | i | i | i | i
CN(Cc1cn(-c2ccccc2)nc1-c1ccc(Cl)cc1)C(=O)CCC(=O)O | nt | nt | i | i | nt
N#C/C(=C\Nc1ccccc1O)c1nc2ccccc2o1 | nt | nt | i | i | nt
CCCCC1C(C#N)=C(C)NC2=C1C(=O)CC(C)(C)C2 (configuration not stated) | i | i | i | i | i
O=C(N=C1c2ccccc2CN1c1ccc(F)c(Cl)c1)c1cccnc1Cl | nt | nt | i | i | nt
CCOC(=O)c1ccc(NC(=O)c2ccccc2C)cc1 | nt | nt | i | i | nt
Cc1ccc(C(=O)NC(C)c2ccccc2)o1 (configuration not stated) | i | i | i | i | i
CC(=O)N1CCc2c(sc(NC(=O)C3CC3)c2-c2nc3ccccc3s2)C1 | i | i | 6.0 | i | i
CN1c2ccsc2C(O)=C(C(=S)Nc2ccc(F)c(Cl)c2)S1(=O)=O | i | i | i | i | i
CCCCOc1ccc(Br)cc1/C(C)=N/NC1=NCCN1 | i | 7.1 | 2.4 | 2.9 | 23
Cc1ccc(S(=O)(=O)Oc2ccccc2/C=N/NC(=O)c2c(Cl)cnn2C)cc1 | 33.3 | i | i | i | i
COc1ccccc1C(=O)Nc1cc2ccccc2oc1=O | 32 | i | i | i | i
O=C(NNc1ccccc1Br)C(O)(c1cccc(C(F)(F)F)c1)c1cccc(C(F)(F)F)c1 | nt | nt | 1.9 | 2.1 | nt
CCOC(=O)Cn1c2ccc(OC)cc2c2nc3ccccc3nc21 | 24 | i | i | i | i
SMILES | H69AR growth 86K | HUVEC inhibit | HCT116 bCat-KO | PTEN del growth | Fibroblast inh
COCCn1c(COc2ccc(C)cc2)nc2ccccc21 | i | i | i | i | i
CN1C/C(=C\c2ccc(N3CCOCC3)cc2)C(=O)/C(=C/c2ccc(N3CCOCC3)cc2)C1 | nt | nt | 2.9 | 2.2 | nt
Cc1ccc(C)c(S(=O)(=O)Nc2ccc3scnc3c2)c1 | 17 | i | i | i | nt
Cc1ccc(C2=Nc3ccccc3NC(C)(c3ccc(C)o3)C2)o1 (configuration not stated) | 38 | i | i | i | i
CCCCOc1ccc(-c2nnn(CC(=O)NCc3ccco3)n2)cc1 | 29 | i | i | i | i
COc1nc(Cl)cn(-c2ccc(C)cc2)c1=O | nt | nt | i | i | nt
Cc1ccc(-c2nn(-c3ccccc3)c3[nH]c(=O)c(CNCCN(C)C)cc23)cc1 | 17 | i | nt | nt | i
